From ChEMBL document CHEMBL1148339, “Synthesis, structure-activity relationships, and drug resistance of beta-d-3'-fluoro-2',3'-unsaturated nucleosides as anti-HIV Agents” (J Med Chem, 2004) come the findings set out here.

Where only a bound is given, the exact number is not on record here.

For data set [1], the system named is CCRF-CEM. The data set is described as follows: Cytotoxicity against T-lymphoblastoid cell line (CEM). The data set is classed as functional, cell-based. As to conditions: Homo sapiens. The method, boiled down:
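CEM T-lymphoblastoid cells in log phase, seeded 2.5 × 10³ cells/well with 10-fold serial dilutions of compound, 4 days at 37 °C in humidified 5% CO₂/air.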

Data set [2] concerns Human immunodeficiency virus 1. The data set is described as follows: Effective concentration against HIV-1 in human peripheral blood mononuclear cells (PBMC). The data set is classed as functional, organism-based. In a few lines: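 PBM cells infected in bulk for 1 h with HIV-1 LAI (100 TCID50/1 × 10⁷ cells, flask, or 200 TCID50/6 × 10⁵ cells/well), then cultured 5 days at 37 °C with 10-fold compound dilutions in IL-2 medium. Supernatant virus pelleted; RT activity measured with poly(rA)·oligo(dT) and [³H]TTP, 2 h 37 °C. EC50/EC90 by median effect method.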

Data set [3] can be described thus: Cytotoxicity against human peripheral blood mononuclear cells (PBMC). The data set is classed as functional, cell-based. The method, boiled down: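 Uninfected PHA-stimulated human PBM cells from seronegative donors (Ficoll–Hypaque), 5 × 10⁴ cells/well, 10-fold serial compound dilutions, 5 days at 37 °C in 5% CO₂/air. MTT assay read at 570 nm; IC50 by median effect method.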

In data set [4] the test system is Vero. As to the kind of experiment: Cytotoxicity against vero cell line. To be noted: Chlorocebus sabaeus. It counts as functional, cell-based. In a few lines:
(§1)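 Log-phase Vero (African green monkey kidney) cells seeded 5 × 10³ cells/well with 10-fold serial compound dilutions, cultured 3 days at 37 °C, humidified 5% CO₂/air.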

Data set [5] is described as follows: t1/2 (half life) period was determined. The data set is classed as ADME.
Data set [6] relates to Human immunodeficiency virus 1. The data set is described as follows: Effective concentration against M184V HIV-1 virus in human peripheral blood mononuclear cells.
The subject of data set [7] is Human immunodeficiency virus 1. The data set is described as follows: Effective concentration against Wild Type HIV-1 virus in human peripheral blood mononuclear cells.
Data set [8] concerns Vero. As to the kind of experiment: Cytotoxicity against Vero cell line. To be noted: Chlorocebus sabaeus. It counts as functional, cell-based. In a few lines:
as §1

The test system of data set [9] is adenosine deaminase (ADA). As to the kind of experiment: Ability to get deaminated by adenosine deaminase (ADA); Expressed as t1/2. It counts as ADME, Bos taurus. To be noted: cattle. The method, boiled down:
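Calf intestinal mucosa adenosine deaminase, 0.15 units, in phosphate buffer pH 7.4 at 25 °C; substrate at 20 μM. Deamination followed by UV absorbance at 265 nm, with substrate concentration derived from absorbance change over time to give half-life.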

A short description of data set [10]: t1/2 (half life) period was determined; No decomposition observed up to 7 days. The data set is classed as ADME. To be noted: 168 h.

On to `Nc1ncnc2c1ncn2[C@@H]1C=C(F)[C@H](CO)O1`, for which the IC50 in data set [1], in data set [3] and in data set [4] was > 100 µM each time. Also, the EC50 (commonly the midpoint of the concentration-response curve) in data set [2] is > 100 µM.
Take `Nc1ccn([C@H]2C=C(F)[C@@H](CO)O2)c(=O)n1`: the half-life – broadly, the time in which the quantity being followed falls by half – in data set [5] is 48 h. Also, the IC50 in data set [1], in [3] and in data set [4] was > 100 µM in each case. For the same compound, the half-maximal effective concentration (EC50) in data set [2] is 2.3 µM; in [6] it was 19.7 µM; in [7] it was 2.3 µM.
With `Nc1ccn([C@H]2C=C[C@@H](CO)O2)c(=O)n1`, the half-life in data set [5] was 1 h. Also, the EC50 in [2] was determined as 0.005 µM. Further, the IC50 (usually the concentration that inhibits the measured activity by half) in data set [3] turned out to be 65 µM.
Turning to `OC[C@H]1O[C@@H](n2cnc3c(O)ncnc32)C=C1F`, the IC50 is 77.7 µM in [1], > 100 µM in data set [3] and > 100 µM in data set [4]. In data set [2], this compound yielded a concentration for a half-maximal effect (EC50) of 12.8 µM.
`Nc1nc(O)c2ncn([C@H]3C=C(F)[C@@H](CO)O3)c2n1`: the results for the IC50 in data set [1], in data set [3] and in data set [4] were > 100 µM, > 100 µM and 75.5 µM, respectively. This compound also gave a half-maximal effective concentration (EC50) in [2] of 44.9 µM.
Consider `Cc1cn([C@H]2C=C(F)[C@@H](CO)O2)c(=O)[nH]c1=O`, for which the IC50 in data set [1], in [3] and in [8] was > 100 µM in each case. Further, the concentration giving a half-maximal response (EC50) in data set [2] was > 100 µM.
Turning to `Nc1ncnc2c1ncn2[C@H]1C=C[C@@H](CO)O1`, in data set [9], the half-life was 4460 min.
For the compound `O=c1ccn(C2C=C(F)C(CO)O2)c(=O)[nH]1` (stereo not given), the IC50 was > 100 µM in data set [1], > 100 µM in [3] and 82.6 µM in data set [4]. Also, the half-maximal effective concentration (EC50) in data set [2] was > 100 µM.
For `Nc1ncnc2c1ncn2[C@@H]1O[C@H](CO)C=C1F`, in data set [9], the half-life was 42 min.
Compound `Nc1ncnc2c1ncn2[C@H]1C=C(F)[C@@H](CO)O1` showed a half-life in [9] of 56 min. Moreover, the concentration for half-maximal inhibition (IC50) in [1], in data set [3] and in [4] was > 100 µM throughout. In addition, a half-maximal response in data set [2] (EC50) required 6.55 µM.
Consider `Nc1ccn([C@@H]2O[C@H](CO)C=C2F)c(=O)n1`, for which, in [10], the T1/2 entry is “Infinity”.
Consider `Nc1nc(=O)n([C@H]2C=C(F)[C@@H](CO)O2)cc1F`, for which the concentration for half-maximal inhibition (IC50) in data set [1], in data set [3] and in [4] was > 100 µM each time. This compound also gave an EC50 in data set [2] of 9.29 µM.
As for `Nc1nc(=O)n([C@@H]2C=C(F)[C@H](CO)O2)cc1F`, the half-inhibitory concentration (IC50) in data set [1], in [3] and in data set [4] was > 100 µM in each case. In data set [2], this compound yielded a 50% effective concentration (EC50) of 0.018 µM.
Regarding `Nc1ccn([C@@H]2C=C(F)[C@H](CO)O2)c(=O)n1`, the IC50 in [1] was > 100 µM; in data set [3] it was 86.9 µM; in data set [4] it was > 100 µM. In addition, the EC50 was determined as 0.089 µM in data set [2], 2.4 µM in data set [6] and 0.089 µM in data set [7].
Turning to `Nc1ncnc2c1ncn2[C@@H]1O[C@H](CO)[C@@H](O)[C@H]1O` [ADENOSINE], the half-life in data set [9] worked out at 0.5 min.
In the case of `Cc1cn([C@H]2C[C@H](N=[N+]=[N-])[C@@H](CO)O2)c(=O)[nH]c1=O` [ZIDOVUDINE], the EC50 in [6] came out at 0.0027 µM; in data set [7], 0.0041 µM.
